# Ecoli WT expand: growth inhibitors of E. coli BW25113 wild type. AID 710. hit rate 0.15% among 98,000. growth inhibition, % at 100 µM. OD600 absorbance;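 active = growth inhibition above about 50% at one test dose, limit read from the data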;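 also: growth measured after 20 h incubation at 37 °C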
# Jurkat viability: cytotoxic compounds reducing Jurkat cell viability | hit rate 1.2% among 56,000 | Jurkat E6.1 viability, ATP luminescence, 48 h | inhibition, % at 4 µM;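 active = inhibition above the mean inhibition of all tested compounds plus 3 SD, cut at about 28% in these data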
# tolC growth inh: growth inhibitors of E. coli BW25113 tolC mutant; OD615; growth inhibition, % at 10 µM (by protocol); hit rate 2.2% among 65,000;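 active = growth inhibition at or above a cutoff equal to the mean over every tested compound plus 3 SD, cut at about 60% in these data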;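 also: growth measured after 20 h incubation at 37 °C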
#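 Test system: tolC-deleted E. coli BW25113; medium: LB with kanamycin 50 µg/mL; compound: single-point testing at 10 µM; incubation: 20 h compound exposure of bacteria at 37 °C; signal: OD at 615 nm; evaluation: growth inhibition in percent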
# HUVEC inhibit: blocks proliferation of human endothelial cells | HUVEC proliferation, CellTiter-Glo luminescence, 72 h; stronger effect = lower value | viability, % at 10 µM (by protocol) | hit rate 1.1% among 86,000;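 active = viability at or below 30%; inactive = viability above 30%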;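 also: 100% = median luminescence of DMSO-only cell control wells on each plate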
# H69AR inhibit: blocks growth of human H69AR lung tumor cells; hit rate 6% among 85,000; H69AR lung tumor viability, ATP luminescence, 72 h; stronger effect = lower value; viability, % at 10 µM;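 active = viability at or below 40%; inactive = viability above 40%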;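 also: multidrug resistant small cell line overexpressing MRP-1 efflux transporter; 100% = mean luminescence of untreated control wells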
# Fibroblast inh: blocks proliferation of human lung fibroblasts | LL 47 human lung fibroblast viability, ATP luminescence; stronger effect = lower value | viability, % at 10 µM | hit rate 1.1% among 85,000 | AID 719;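 active = viability at or below 50% in the single dose screen; inactive = viability above 50%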;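 also: compound exposure lasted 72 h before the ATP readout; 100% = median luminescence of untreated cell-only wells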
#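 Benchmarks: Cell-only wells, no compound | Test system: LL 47 human lung fibroblasts, passage 12 or lower | Input: 1,150 cells/well | Measured by: CellTiter-Glo luminescence measuring cellular ATP | Medium: IMEM, 15% FBS supplement | Schedule: Overnight attachment after seeding, then 72 h compound exposure at 37 °C | Doses: Compound addition at 0.1% DMSO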
# Numbers without * were called inactive; . = no result shown. Most compounds without a hit are left out; they make up all but 6.4% or so of the library.
SMILES,Ecoli WT expand,Jurkat viability,tolC growth inh,HUVEC inhibit,H69AR inhibit,Fibroblast inh
CCCn1c(=O)c(C(=O)Nc2ccncc2)c(O)c2ccccc21,.,.,18,.,.,.
O=C1[C@H]2[C@@H](C(=O)N1c1cc(Cl)cc(Cl)c1)[C@]1(C(=O)Nc3ccccc31)N1CCC[C@@H]21,11,6,80*,103,92,108
CCCCC(CCC(=O)Nc1ccccc1C(=O)OCC)C(=O)O (configuration not stated),2,-4,5,97,99,102
Cc1cccnc1NCc1ccc(O)c2ncccc12,17,1,5,68,13*,83
Cc1ccc2cc(CN(Cc3ccc(F)cc3)Cc3nnnn3C3CCCC3)c(=O)[nH]c2c1,-12,0,66*,64,36*,101
COc1cc([C@@H]2[C@H]3CNCC=C3C(C#N)=C(N)C2(C#N)C#N)ccc1OC(C)C,-1,.,10,88,63,110
COc1ccc(NC(=O)c2ccc(S(=O)(=O)N(C)C)cc2)cc1OC,14,.,-1,89,77,90
Cc1cc(C)nc(-n2nc(C)cc2NC(=O)CN2CCc3ccccc3C2)n1,11,3,42,82,6.4*,83
COc1ccc(NS(=O)(=O)c2c(C)cc(C)cc2C)cc1,-8,.,.,91,16*,101
O=C(NCc1ccco1)c1ccc(Cn2c(=O)c3sccc3n(Cc3cccc(F)c3)c2=O)cc1,-18,.,.,90,52,98
Cn1nc(-c2ccc(Cl)cc2)c2cc(C(=O)NCCCN3CCCC3)sc21,1,6,52,1.7*,0.9*,14*
COc1ccc(Cn2nnnc2C(C(C)C)N2CCc3ccccc32)cc1 (configuration not stated),-4,2,73*,80,75,87
CCN(CC(=O)Nc1ccccc1Br)Cc1nc2ccccc2c(=O)[nH]1,6,.,.,91,87,94
O=C1Nc2ccccc2C(O)(C(=O)NC2CC2)N1c1ccc(Cl)c(Cl)c1 (configuration not stated),5,.,13,94,98,99
COc1ccc(-c2nnc(NC(=O)c3ccc(S(=O)(=O)N4COCC4(C)C)cc3)o2)cc1,-16,101*,100*,.,.,.
Cc1ccc(-c2nnn(CC(=O)N(CC(=O)NC3CCCCC3)c3ccc(F)c(Cl)c3)n2)o1,.,.,.,37,8.3*,40*
Cc1cccn2c(=O)c3cc(C(=O)N4CCc5ccccc54)n(C)c3nc12,.,-3,-2,60,25*,91
COc1ccc(-c2nnc(SCCc3ccccc3)n2N)cc1,-1,-3,2,100,96,46*
Cc1c(C(=O)Nc2ccccc2N2CCOCC2)sc2nc3n(c(=O)c12)CCC3,.,.,-9,102,93,97
O=[N+]([O-])c1ccc(N2CCN(c3ccc(Cl)nn3)CC2)cc1NC1CC1,.,.,.,88,50,92
O=C(Nc1ncc(Cc2ccccc2)s1)C1COc2ccccc2O1 (configuration not stated),-11,.,.,96,66,95
CC(C)OC(=O)c1cccc(NC(=O)c2ccccc2)c1,.,.,.,85,30*,101
Cc1ccc(S(=O)(=O)N2CCCN(S(=O)(=O)c3ccc4c(c3)OCCO4)CC2)cc1,20,16,15,95,32*,93
CCCC(C)NC(=O)c1ccc(C2SCC(=O)N2Cc2ccco2)cc1 (configuration not stated),13,.,.,95,74,101
Cc1cccc(-c2noc(CCCC(=O)Nc3cccnc3)n2)c1,5,6,6,.,.,.
SMILES,Ecoli WT expand,Jurkat viability,tolC growth inh,HUVEC inhibit,H69AR inhibit,Fibroblast inh
COc1cccc(C(=O)CSc2nnc(-c3cc(OC)cc(OC)c3)o2)c1,-17,-14,-25,24*,8.7*,97
CCCN(CCC)S(=O)(=O)c1ccc(C(=O)N2CCCc3ccccc32)cc1,-10,.,.,106,77,93
COC(=O)c1ccc(-c2nc3ccccc3o2)cc1,.,-6,-12,94,86,110
CCc1ccc(N2CC(C(=O)NCc3ccco3)CC2=O)cc1 (configuration not stated),.,.,.,91,90,92
CCOC(=O)c1sc(C)c(C(=O)NCC(C)(C)CN(C)C)c1N,4,.,.,94,86,112
COc1ccc(OCc2cccc(C(=O)Nn3cc([N+](=O)[O-])cn3)c2)cc1,.,.,.,86,59,96
O=C1c2[nH]nc(-c3ccccc3O)c2C(c2cccc(Cl)c2)N1Cc1ccco1 (configuration not stated),-3,17,100*,4.9*,0.8*,88
Cc1nc(SCC(=O)c2c(C)[nH]c3ccccc23)c2c(=O)n(C)c(=O)n(CC(C)C)c2n1,.,.,-8,83,39*,96
CCN(CC)S(=O)(=O)c1ccc2nnn(OCC(=O)Nc3cccc(C#N)c3)c2c1,-2,7,23,95,5.3*,99
O=C(CCS(=O)(=O)c1ccccc1)Nc1nc(-c2ccccn2)cs1,.,-8,13,70,4.0*,56
Cc1[nH]n2c(=O)cc(C(C)(C)C)nc2c1-c1ccccc1,11,8,100*,50,36*,69
CC1CC=C2C(C#N)=C(N)C(C#N)(C#N)C(c3cccs3)C2C1 (configuration not stated),8,.,17,82,32*,90
CC1(C)Cc2c(sc3c4nnnn4c4nnnn4c23)CO1,-1,.,-3,54,2.5*,93
CC(C)Cn1c(SCc2nc3ccccc3c(=O)[nH]2)nc2ccccc2c1=O,-13,.,.,.,.,.
CCOc1ccc(N2C(=O)CC(SC(=NC)Nc3ccc4c(c3)OCO4)C2=O)cc1 (configuration not stated),-4,.,.,.,.,.
Cc1sc2nc(SCC(=O)C(C)(C)C)n(Cc3ccco3)c(=O)c2c1C,-15,.,.,64,92,49*
CCCCN(CC)S(=O)(=O)c1ccc(C(=O)Nc2nnc(CSC)o2)cc1,12,88*,98*,.,.,.
COc1ccc(/C=N/NC(=O)c2nonc2C)cc1,1,.,.,.,.,.
O=C(Nc1nnc(-c2ccccc2Cl)o1)c1ccc(S(=O)(=O)N2CCCCCC2)cc1,-3,5,100*,3.0*,31*,60
COC(=O)[C@H](CC(C)C)NC(=O)N1CCN(c2cccc(C(F)(F)F)c2)CC1,14,.,.,101,90,104
COc1ccccc1N1CCN(c2ccc(-c3ccccc3)nn2)CC1,3,.,8,40,19*,50*
O=C(CSc1ncnc2ccccc12)N1CCN(c2ccccc2)CC1,.,5,7,83,56,92
CC(=O)Nc1ccc(OC(F)(F)C(F)C(F)(F)F)c(NC(C)=O)c1 (configuration not stated),2,-5,-16,98,96,100
CCCCN(CC)S(=O)(=O)c1ccc(C(=O)Nc2nnc(-c3ccccc3Cl)o2)cc1,-2,2,100*,3.3*,27*,75
Cc1noc(C)c1C(=O)OCC(=O)NC1CC1,-1,.,.,.,.,.

# Assay outcomes: PubChem, several laboratories
